pEC50, pIC50: −log10 of the molar value.
Columns and labels:
[1] = system: Human immunodeficiency virus 1; experiment: Antiviral activity against HIV1 BaL infected in HeLa P4/R5 cells assessed as reduction of viral infection incubated for 2 hrs followed by incubated in drug-free medium for 46 hrs by single round infection beta-galactosidase reporter gene assay; assay type: functional, organism-based; settings: Human immunodeficiency virus 1, BaL
Summary of the method: (§1)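 P4R5 MAGI cells (CD4 and coreceptors, HIV-1 LTR–β-galactosidase reporter) seeded at 1.2 × 10^4 cells/well ~18 h before infection; exposed 2 h at 37 °C to cell-free X4 IIIB or R5 BaL virus with or without compound, washed, cultured 46 h more; β-galactosidase chemiluminescent read-out. Infection reduction relative to untreated; EC50 by regression; triplicate wells; dextran sulfate control.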

[2] = system: Human immunodeficiency virus 1; experiment: Antiviral activity against HIV1 3B infected in HeLa P4/R5 cells assessed as reduction of viral infection incubated for 2 hrs followed by incubated in drug-free medium for 46 hrs by single round infection beta-galactosidase reporter gene assay; assay type: functional, organism-based; settings: Human immunodeficiency virus 1, 3B; summary of the method: as §1
[3] = system: HeLa; experiment: Cytotoxicity against human HeLa P4/R5 cells after 48 hrs by MTT assay; assay type: cell-based; settings: read-out: EC50 (the source's name)
Summary of the method: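 Same P4R5 MAGI cell design as the infection assay but without virus; viability read by MTT tetrazolium reduction; each concentration tested in triplicate wells.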

[4] = system: Human immunodeficiency virus 1; experiment: Ratio of lamivudine EC50 to compound EC50 for HIV1 3B infected in HeLa P4/R5 cells; assay type: functional
[5] = system: Human immunodeficiency virus 1; experiment: Ratio of lamivudine EC50 to compound EC50 for HIV1 BaL infected in HeLa P4/R5 cells; assay type: functional
[6] = system: Human immunodeficiency virus 1; experiment: Ratio of zidovudine EC50 to compound EC50 for HIV1 BaL infected in HeLa P4/R5 cells; assay type: functional
[7] = system: Human immunodeficiency virus 1; experiment: Antiviral activity against multidrug-resistant HIV1 clade B 4775-5 clinical isolate infected in PHA-P-stimulated human PBMC assessed as reverse transcriptase activity incubated for 6 hrs followed by incubated in drug-free medium for 6 days by multiround infection assay; assay type: functional, organism-based; settings: Human immunodeficiency virus 1, clade B 4775-5
[8] = system: Human immunodeficiency virus 1; experiment: Antiviral activity against NNRTI-resistant HIV1 clade B A-17 clinical isolate infected in PHA-P-stimulated human PBMC assessed as reverse transcriptase activity incubated for 6 hrs followed by incubated in drug-free medium for 6 days by multiround infection assay; assay type: functional, organism-based; settings: Human immunodeficiency virus 1, clade B A-17
[9] = system: Human immunodeficiency virus 1; experiment: Antiviral activity against wild type HIV1 clade B 94US3393IN clinical isolate infected in PHA-P-stimulated human PBMC assessed as reverse transcriptase activity incubated for 6 hrs followed by incubated in drug-free medium for 6 days by multiround infection assay; assay type: functional, organism-based; settings: Human immunodeficiency virus 1, clade B 94US3393IN
[10] = system: Human immunodeficiency virus 1; experiment: Antiviral activity against wild type HIV1 clade C 98USMSC5016 clinical isolate infected in PHA-P-stimulated human PBMC assessed as reverse transcriptase activity incubated for 6 hrs followed by incubated in drug-free medium for 6 days by multiround infection assay; assay type: functional, organism-based; settings: Human immunodeficiency virus 1, clade C 98USMSC5016
[11] = system: Human immunodeficiency virus 1; experiment: Ratio of zidovudine EC50 to compound EC50 for HIV1 3B infected in HeLa P4/R5 cells; assay type: functional

Row | pEC50 [1] | pEC50 [2] | SMILES | CC50 [3] [nM] | further results
1 | 4.54 | 4.57 | CCCCCCCCCCCCCC(=O)NCCCC[C@H](NC(=O)[C@H](CCC(=O)OC[C@H]1O[C@@H](n2cc(C)c(=O)[nH]c2=O)C[C@@H]1F)NC(=O)CCCCCCCCCCCCC)C(=O)O | > 108000 | –
2 | 5.16 | 4.97 | CCCCCCCCCCCCCC(=O)NCCCC[C@H](NC(=O)CCNC(=O)[C@H](CCC(=O)OC[C@H]1O[C@@H](n2cc(C)c(=O)[nH]c2=O)C[C@@H]1F)NC(C)=O)C(=O)O | > 121000 | –
3 | 5.16 | 4.95 | CCCCCCCCCCCCCC(=O)OC[C@H](NC(C)=O)C(=O)NCCC(=O)N[C@@H](CCC(=O)OC[C@H]1O[C@@H](n2cc(C)c(=O)[nH]c2=O)C[C@@H]1F)C(=O)NCC(=O)O | > 119000 | –
4 | 4.06 | 4.20 | CCCCCCCCCCCCCC(=O)OC[C@H](NC(C)=O)C(=O)NCCC(=O)N[C@@H](CCC(=O)OC[C@H]1O[C@@H](n2cc(C)c(=O)[nH]c2=O)C[C@@H]1N=[N+]=[N-])C(=O)NCC(=O)O | > 116000 | –
5 | 5.44 | 5.62 | CCCCCCCCCCCCCC(=O)N[C@@H](CCC(=O)OC[C@H]1O[C@@H](n2cc(C)c(=O)[nH]c2=O)C[C@@H]1F)C(=O)OC[C@H]1O[C@@H](n2cc(C)c(=O)[nH]c2=O)C[C@@H]1N=[N+]=[N-] | > 120000 | –
6 | 4.88 | 4.87 | CC(=O)N[C@@H](CCC(=O)OC[C@H]1O[C@@H](n2cc(C)c(=O)[nH]c2=O)C[C@@H]1F)C(=O)OC[C@H]1O[C@@H](n2cc(C)c(=O)[nH]c2=O)C[C@@H]1N=[N+]=[N-] | > 151000 | –
7 | 5.57 | 5.70 | CCCCCCCCCCCCCC(=O)N[C@@H](CCC(=O)OC[C@H]1O[C@@H](n2cc(C)c(=O)[nH]c2=O)C[C@@H]1F)C(=O)OC[C@@H]1O[C@H](n2ccc(N)nc2=O)CS1 | > 126000 | –
8 | 4.91 | 4.77 | CC(=O)N[C@@H](CCC(=O)OC[C@H]1O[C@@H](n2cc(C)c(=O)[nH]c2=O)C[C@@H]1F)C(=O)OC[C@@H]1O[C@H](n2ccc(N)nc2=O)CS1 | > 160000 | –
9 | 5.19 | 5.22 | CCCCCCCCCCCCCC(=O)N[C@@H](CCC(=O)OC[C@H]1O[C@@H](n2cc(C)c(=O)[nH]c2=O)C[C@@H]1N=[N+]=[N-])C(=O)OC[C@@H]1O[C@H](n2ccc(N)nc2=O)CS1 | > 122000 | –
10 | 4.87 | 4.92 | CC(=O)N[C@@H](CCC(=O)OC[C@H]1O[C@@H](n2cc(C)c(=O)[nH]c2=O)C[C@@H]1N=[N+]=[N-])C(=O)OC[C@@H]1O[C@H](n2ccc(N)nc2=O)CS1 | > 154000 | –
11 | 5.11 | 5.20 | CCCCCCCCCCCCCC(=O)N[C@@H](CCC(=O)O)C(=O)OC[C@H]1O[C@@H](n2cc(C)c(=O)[nH]c2=O)C[C@@H]1F | > 51000 | –
12 | 6.52 | 6.22 | CCCCCCCCCCCCCC(=O)N[C@@H](CCC(=O)OC[C@@H]1O[C@H](n2ccc(N)nc2=O)CS1)C(=O)OC[C@H]1O[C@@H](n2cc(C)c(=O)[nH]c2=O)C[C@@H]1F | > 38000 | –
13 | 7.00 | 6.40 | CCCCCCCCCCCCCC(=O)N[C@@H](CCC(=O)OC[C@@H]1O[C@H](n2cc(F)c(N)nc2=O)CS1)C(=O)OC[C@H]1O[C@@H](n2cc(C)c(=O)[nH]c2=O)C[C@@H]1F | > 37000 | –
14 | 6.10 | 5.70 | Nc1nc(=O)n([C@@H]2CS[C@H](CO)O2)cc1F [EMTRICITABINE] | – | –
15 | 4.95 | 4.49 | Nc1ccn([C@@H]2CS[C@H](CO)O2)c(=O)n1 [LAMIVUDINE] | – | –

Row | SMILES | pEC50 [1] | pEC50 [2] | CC50 [3] [nM] | further results
16 | Cc1cn([C@H]2C[C@H](N=[N+]=[N-])[C@@H](COC(=O)CC[C@H](NC(=O)CCC(=O)OC[C@H]3O[C@@H](n4cc(C)c(=O)[nH]c4=O)C[C@@H]3F)C(=O)OC[C@@H]3O[C@H](n4ccc(N)nc4=O)CS3)O2)c(=O)[nH]c1=O | 5.85 | 6.05 | > 107000 | Ratio EC50 [4]: 36; Ratio EC50 [5]: 8; Ratio EC50 [6]: 10; pIC50 [7]: 8.23; IC90 [7]: 46 nM; pIC50 [8]: 7.89; IC90 [8]: 28.3 nM; pIC50 [9]: 7.57; IC90 [9]: 161 nM; pIC50 [10]: 7.64; IC90 [10]: 84.5 nM; Ratio EC50 [11]: 12
17 | Cc1cn([C@H]2C[C@H](F)[C@@H](CO)O2)c(=O)[nH]c1=O [ALOVUDINE] | 6.40 | 6.10 | – | pIC50 [7]: 6.97; IC90 [7]: 1060 nM; pIC50 [8]: 7.59; IC90 [8]: 87.2 nM; pIC50 [9]: 8.70; IC90 [9]: 20.4 nM; pIC50 [10]: 8.70; IC90 [10]: 12.3 nM
18 | Cc1cn([C@H]2C[C@H](N=[N+]=[N-])[C@@H](CO)O2)c(=O)[nH]c1=O [ZIDOVUDINE] | 4.85 | 4.97 | – | IC90 [7]: 10700 nM; IC90 [8]: 152 nM; IC90 [9]: 21.3 nM; IC90 [10]: 34.2 nM

Source: ChEMBL document CHEMBL2034836, “Synthesis and anti-HIV activities of glutamate and peptide conjugates of nucleoside reverse transcriptase inhibitors” (J Med Chem, 2012)
